Experimental findings from ChEMBL document CHEMBL1938381, “Design, synthesis, and structure-activity relationship studies of conformationally restricted mutilin 14-carbamates” (2012) are described below.

Holding throughout (format): functional
In one assay the test system is Streptococcus pneumoniae. Put plainly: Antibacterial activity against Streptococcus pneumoniae by agar microdilution method. The method in brief:
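MIC read by agar microdilution following NCCLS standard M7-A6 (2003), against a panel of 3 Streptococcus pneumoniae clinical isolates. Values in µg/mL, given as a range where the isolates differed.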

For assay [1], the system named is Staphylococcus epidermidis. Description: Antibacterial activity against methicillin-resistant Staphylococcus epidermidis by agar microdilution method. The method in brief:
(§1)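 MIC by agar microdilution following NCCLS standard M7-A6 (2003), tested against clinical isolates: MRSA n = 6, MRSE n = 5, MSSA n = 5, MSSE n = 5; values given as a single MIC or a range across isolates.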

Assay [2] deals with Staphylococcus aureus. Put plainly: Antibacterial activity against methicillin-resistant Staphylococcus aureus by agar microdilution method. Put shortly:
as §1

Assay [3] deals with Staphylococcus aureus. Put plainly: Antibacterial activity against methicillin-susceptible Staphylococcus aureus by agar microdilution method. Put shortly:
as §1

Assay [4] concerns Staphylococcus epidermidis. Description: Antibacterial activity against methicillin-susceptible Staphylococcus epidermidis by agar microdilution method. The method in brief: as §1

Each structure is given as a SMILES string. In brackets after ≈: the same amount, converted by molar mass.

On to `C=C[C@]1(C)C[C@@H](OC(=O)N2Cc3c(OC)cccc3C2=O)[C@]2(C)[C@H](C)CC[C@]3(CCC(=O)[C@H]32)[C@@H](C)[C@@H]1O`, for which the minimal inhibitory concentration (MIC) with Streptococcus pneumoniae is 4 µg/mL (≈ 7.85 µM); in assay [1], 2 µg/mL (≈ 3.92 µM); with Staphylococcus aureus [2] it was 2 µg/mL (≈ 3.92 µM); against Staphylococcus aureus [3], 2 µg/mL (≈ 3.92 µM); in assay [4] it was 2 µg/mL (≈ 3.92 µM).
As for `C=C[C@]1(C)C[C@@H](OC(=O)N2Cc3c(cccc3[N+](=O)[O-])C2=O)[C@]2(C)[C@H](C)CC[C@]3(CCC(=O)[C@H]32)[C@@H](C)[C@@H]1O`, the MIC (with Streptococcus pneumoniae; in assay [1]; against Staphylococcus aureus [2]; with Staphylococcus aureus [3]; in assay [4]) was 0.5 µg/mL (≈ 0.953 µM) each time.
Turning to `C=C[C@]1(C)C[C@@H](OC(=O)N2Cc3ccc([N+](=O)[O-])cc3C2=O)[C@]2(C)[C@H](C)CC[C@]3(CCC(=O)[C@H]32)[C@@H](C)[C@@H]1O`, the minimum inhibitory concentration (MIC) (in the assay with Streptococcus pneumoniae; in assay [1]; in the assay with Staphylococcus aureus [2]; against Staphylococcus aureus [3]; in assay [4]) was 0.5 µg/mL (≈ 0.953 µM) in each case.
On to `C=C[C@]1(C)C[C@@H](OC(=O)N2Cc3cc(N4CCOCC4)ccc3C2=O)[C@]2(C)[C@H](C)CC[C@]3(CCC(=O)[C@H]32)[C@@H](C)[C@@H]1O`, for which the minimal inhibitory concentration (MIC) (in the assay with Streptococcus pneumoniae; in assay [1]; in the assay on Staphylococcus aureus [2]; against Staphylococcus aureus [3]; in assay [4]) was 0.5 µg/mL (≈ 0.885 µM) each time.
On to `C=C[C@]1(C)C[C@@H](OC(=O)N2Cc3cc(N4CCCCC4)ccc3C2=O)[C@]2(C)[C@H](C)CC[C@]3(CCC(=O)[C@H]32)[C@@H](C)[C@@H]1O`, for which the MIC against Streptococcus pneumoniae was determined as 4 µg/mL (≈ 7.11 µM); in assay [1], 2 µg/mL (≈ 3.55 µM); against Staphylococcus aureus [2] it was 2 µg/mL (≈ 3.55 µM); against Staphylococcus aureus [3] it was 2 µg/mL (≈ 3.55 µM); in assay [4], 2 µg/mL (≈ 3.55 µM).
With `C=C[C@]1(C)C[C@@H](OC(=O)N2Cc3cc(NCc4ccccc4)ccc3C2=O)[C@]2(C)[C@H](C)CC[C@]3(CCC(=O)[C@H]32)[C@@H](C)[C@@H]1O`, the MIC (against Streptococcus pneumoniae; in assay [1]; with Staphylococcus aureus [2]; in the assay with Staphylococcus aureus [3]; in assay [4]) was 2 µg/mL (≈ 3.42 µM) each time.
Consider `C=C[C@]1(C)C[C@@H](OC(=O)N2Cc3cc(NC(=O)C(F)(F)F)ccc3C2=O)[C@]2(C)[C@H](C)CC[C@]3(CCC(=O)[C@H]32)[C@@H](C)[C@@H]1O`, for which the MIC in the assay with Streptococcus pneumoniae was determined as 4 µg/mL (≈ 6.77 µM); in assay [1], 2 µg/mL (≈ 3.39 µM); in the assay with Staphylococcus aureus [2], 2 µg/mL (≈ 3.39 µM); in the assay on Staphylococcus aureus [3] it was 2 µg/mL (≈ 3.39 µM); in assay [4], 2 µg/mL (≈ 3.39 µM).
With `C=C[C@]1(C)C[C@@H](OC(=O)N2Cc3c(N)cccc3C2=O)[C@]2(C)[C@H](C)CC[C@]3(CCC(=O)[C@H]32)[C@@H](C)[C@@H]1O`, the minimum inhibitory concentration (MIC) (in the assay with Streptococcus pneumoniae; in assay [1]; in the assay on Staphylococcus aureus [2]; with Staphylococcus aureus [3]; in assay [4]) was 0.0625 µg/mL (≈ 0.126 µM) each time.
Regarding `C=C[C@]1(C)C[C@@H](OC(=O)N2Cc3ccc(N)cc3C2=O)[C@]2(C)[C@H](C)CC[C@]3(CCC(=O)[C@H]32)[C@@H](C)[C@@H]1O`, the MIC (against Streptococcus pneumoniae; in assay [1]; in the assay on Staphylococcus aureus [2]; in the assay on Staphylococcus aureus [3]; in assay [4]) was 0.0625 µg/mL (≈ 0.126 µM) in each case.
In the case of `C=C[C@]1(C)C[C@@H](OC(=O)N2Cc3ccc(NC(=O)CN4CCOCC4)cc3C2=O)[C@]2(C)[C@H](C)CC[C@]3(CCC(=O)[C@H]32)[C@@H](C)[C@@H]1O`, the MIC in the assay with Streptococcus pneumoniae was found to be 1 µg/mL (≈ 1.61 µM); in assay [1] it was 1 µg/mL (≈ 1.61 µM); with Staphylococcus aureus [2], 0.5 µg/mL (≈ 0.804 µM); in the assay with Staphylococcus aureus [3], 0.5 µg/mL (≈ 0.804 µM); in assay [4] it was 0.5 µg/mL (≈ 0.804 µM).
For `C=C[C@]1(C)C[C@@H](OC(=O)NC(=O)c2ccc(OC)cc2)[C@]2(C)[C@H](C)CC[C@]3(CCC(=O)[C@H]32)[C@@H](C)[C@@H]1O`, in the assay on Streptococcus pneumoniae, the MIC is 0.0625 µg/mL (≈ 0.126 µM).
With `CC(=O)NC[C@H]1CN(c2ccc(N3CCOCC3)c(F)c2)C(=O)O1` [LINEZOLID], the MIC (in the assay on Staphylococcus aureus [3]; in assay [4]) was 0.5 µg/mL (≈ 1.48 µM) in each case.

A word on the MIC: it is the lowest concentration that inhibits growth of the organism. Read a low MIC as inhibition by little substance.
